Source: ChEMBL document CHEMBL1255391, “Rates and mechanisms of resistance development in Mycobacterium tuberculosis to a novel diarylquinoline ATP synthase inhibitor” (2010)
≈ marks a conversion by molar mass, not a printed value.

Key:
Format in all cases: functional
[1] = tested on: Mycobacterium tuberculosis; experiment: Antimicrobial activity against drug-susceptible Mycobacterium tuberculosis isolate 6 expressing wild type atpE Ala63Pro mutant selected after 30 times MIC drug exposure
Summary of the method: (§1)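 Each resistant mutant clone (one colony picked per independent fluctuation culture selected on drug agar) is suspended in PBS, sonicated and applied by 96-pin replicator. Nonselective and rifampin control plates are included. Plates are read after 4 weeks; MIC is the lowest concentration with no visible growth.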

[2] = tested on: Mycobacterium tuberculosis; experiment: Antimicrobial activity against multidrug-resistant Mycobacterium tuberculosis isolate 5 expressing wild type atpE Ile66Met mutant selected after 30 times MIC drug exposure; summary of the method: as §1
[3] = tested on: Mycobacterium tuberculosis; experiment: Antimicrobial activity against multidrug-resistant Mycobacterium tuberculosis isolate 3 expressing wild type atpE and F0 operon selected after 10 times MIC drug exposure; summary of the method: as §1
[4] = tested on: Mycobacterium tuberculosis; experiment: Antimicrobial activity against multidrug-resistant Mycobacterium tuberculosis isolate 5 expressing wild type atpE and F0 operon selected after 10 times MIC drug exposure; summary of the method: as §1
[5] = tested on: Mycobacterium tuberculosis; experiment: Antimicrobial activity against drug-susceptible Mycobacterium tuberculosis isolate 4 expressing wild type atpE Asp28Pro mutant selected after 10 times MIC drug exposure; summary of the method: as §1
[6] = tested on: Mycobacterium tuberculosis; experiment: Antimicrobial activity against drug-susceptible Mycobacterium tuberculosis H37Rv expressing wild type atpE Ala63Pro mutant selected after 30 times MIC drug exposure; summary of the method: as §1
[7] = tested on: Mycobacterium tuberculosis; experiment: Antimicrobial activity against multidrug-resistant Mycobacterium tuberculosis isolate 2 expressing atpE Ala28Val mutant selected after 10 times MIC drug exposure; summary of the method: as §1
[8] = tested on: Mycobacterium tuberculosis; experiment: Antimicrobial activity against multidrug-resistant Mycobacterium tuberculosis H37Rv
[9] = tested on: Mycobacterium tuberculosis; experiment: Antimicrobial activity against multidrug-resistant Mycobacterium tuberculosis isolate 2 expressing atpE Glu61Asp mutant selected after 10 times MIC drug exposure; summary of the method: as §1
[10] = tested on: Mycobacterium tuberculosis; experiment: Antimicrobial activity against multidrug-resistant Mycobacterium tuberculosis isolate 1 expressing wild type atpE selected after 10 times MIC drug exposure; summary of the method: as §1
[11] = tested on: Mycobacterium tuberculosis; experiment: Antimicrobial activity against multidrug-resistant Mycobacterium tuberculosis isolate 3 expressing wild type atpE selected after 30 times MIC drug exposure; summary of the method: as §1
[12] = tested on: Mycobacterium tuberculosis; experiment: Antimicrobial activity against drug-susceptible Mycobacterium tuberculosis isolate 4 expressing wild type atpE Glu61Asp mutant selected after 30 times MIC drug exposure; summary of the method: as §1
[13] = tested on: Mycobacterium tuberculosis; experiment: Antimicrobial activity against drug-susceptible Mycobacterium tuberculosis isolate 6 expressing wild type atpE Glu61Asp mutant selected after 30 times MIC drug exposure; summary of the method: as §1
[14] = tested on: Mycobacterium tuberculosis; experiment: Antimicrobial activity against multidrug-resistant Mycobacterium tuberculosis isolate 1 expressing atpE Glu61Asp mutant selected after 10 times MIC drug exposure; summary of the method: as §1
[15] = tested on: Mycobacterium tuberculosis; experiment: Antimicrobial activity against drug-susceptible Mycobacterium tuberculosis isolate 4 expressing wild type atpE Glu61Asp mutant selected after 10 times MIC drug exposure; summary of the method: as §1
[16] = tested on: Mycobacterium tuberculosis; experiment: Antimicrobial activity against multidrug-resistant Mycobacterium tuberculosis isolate 5 expressing wild type atpE selected after 10 times MIC drug exposure; summary of the method: as §1
[17] = tested on: Mycobacterium tuberculosis; experiment: Antimicrobial activity against multidrug-resistant Mycobacterium tuberculosis isolate 1 expressing atpE Glu63Asp mutant selected after 30 times MIC drug exposure; summary of the method: as §1
[18] = tested on: Mycobacterium tuberculosis; experiment: Antimicrobial activity against multidrug-resistant Mycobacterium tuberculosis isolate 3 expressing wild type atpE and ATP synthase selected after 10 times MIC drug exposure; summary of the method: as §1
[19] = tested on: Mycobacterium tuberculosis; experiment: Antimicrobial activity against multidrug-resistant Mycobacterium tuberculosis isolate 3 expressing wild type atpE and F0 operon selected after 30 times MIC drug exposure; summary of the method: as §1
[20] = tested on: Mycobacterium tuberculosis; experiment: Antimicrobial activity against multidrug-resistant Mycobacterium tuberculosis isolate 3 expressing wild type atpE selected after 10 times MIC drug exposure; summary of the method: as §1
[21] = tested on: Mycobacterium tuberculosis; experiment: Antimicrobial activity against multidrug-resistant Mycobacterium tuberculosis isolate 5 expressing wild type atpE Ala63Pro mutant selected after 10 times MIC drug exposure; summary of the method: as §1
[22] = tested on: Mycobacterium tuberculosis; experiment: Antimicrobial activity against multidrug-resistant Mycobacterium tuberculosis isolate 2 expressing wild type atpE selected after 10 times MIC drug exposure; summary of the method: as §1

## COc1nc2ccc(Br)cc2cc1[C@@H](c1ccccc1)[C@@](O)(CCN(C)C)c1cccc2ccccc12 [BEDAQUILINE]
[1]
  MIC: 0.9 µg/mL (≈ 1.62 µM)
[2]
  MIC: 0.9 µg/mL (≈ 1.62 µM)
[3]
  MIC: 0.9 µg/mL (≈ 1.62 µM)
[4]
  MIC: 0.48 µg/mL (≈ 0.864 µM)
[5]
  MIC: 0.3 µg/mL (≈ 0.54 µM)
[6]
  MIC: 3.84 µg/mL (≈ 6.91 µM)
[7]
  MIC: 0.48 µg/mL (≈ 0.864 µM)
[8]
  MIC: 0.03 µg/mL (≈ 0.054 µM)
[9]
  MIC: 0.24 µg/mL (≈ 0.432 µM)
[10]
  MIC: 0.12 µg/mL (≈ 0.216 µM)
[11]
  MIC: 0.48 µg/mL (≈ 0.864 µM)
[12]
  MIC: 0.48 µg/mL (≈ 0.864 µM)
[13]
  MIC: 0.48 µg/mL (≈ 0.864 µM)
[14]
  MIC: 0.48 µg/mL (≈ 0.864 µM)
[15]
  MIC: 0.96 µg/mL (≈ 1.73 µM)
[16]
  MIC: 0.12 µg/mL (≈ 0.216 µM)
[17]
  MIC: 1.92 µg/mL (≈ 3.46 µM)
[18]
  MIC: 0.9 µg/mL (≈ 1.62 µM)
[19]
  MIC: 0.9 µg/mL (≈ 1.62 µM)
[20]
  MIC: 0.9 µg/mL (≈ 1.62 µM)
[21]
  MIC: 0.24 µg/mL (≈ 0.432 µM)
[22]
  MIC: 0.12 µg/mL (≈ 0.216 µM)
